Source: publication PMC10840928 (Chemistry (Weinheim an der Bergstrasse, Germany), 2023)

What was measured:
[1] = pKa by UV-vis spectrophotometric titration; type: physicochemical; settings: pH 3-11, I = 0.1 M NaCl
How it was run: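 About 20 μM test compound in 0.1 M NaCl titrated with small aliquots of 0.2 M NaOH, from low to high pH (3–11). Run at room temperature under moist N2 flow until spectra stopped changing, giving about 30 UV-vis spectra per compound. Constants fitted with HypSpec. Largest pKa assigned to the phenol O-H.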

[2] = target: Aβ42 oligomers and fibrils (Homo sapiens, UniProt P05067); test: Fluorescence turn-on with Aβ42 fibrils and oligomers; type: binding; settings: 5 μM compound, 25 μM Aβ42 species, PBS; for maximum emission wavelength in the presence of Aβ aggregates: for DCM-OH-2-MT the LE peak; for fluorescence turn-on effect with Aβ aggregates: excitation 470 nm
[3] = target: Aβ aggregates in 5xFAD mouse brain sections (Homo sapiens, UniProt P05067); test: Histological staining of 5xFAD mouse brain sections, colocalization with ThS; settings: 9-month-old 5xFAD brain sections, 10 μM compound, 2.5 μM ThS
[4] = test system: Aβ aggregates in 5xFAD mice; test: Real-time in vivo NIR fluorescence imaging; design: species or system mouse; settings: 5 mg/kg
[5] = Job's plot analysis of Cu; type: physicochemical; settings: PBS pH 7.4, total 30 μM
How it was run: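 Test compound and Cu(II) mixed in PBS pH 7.4, Cu from 0 to 100 mol %, combined concentration fixed at 30 μM. Equilibrated at least 5 min at room temperature. UV-vis spectra recorded, and stoichiometry read from the break point of the plot versus Cu mole fraction.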

Aβ42 peptide = Aβ42 peptide (Homo sapiens, UniProt P05067); test: In vitro Aβ42 aggregation monitoring; type: binding; settings: 25 μM peptide, 5 μM probe, 37 °C, 0-40 h
[6] = Viscosity sensitivity measurement; type: physicochemical; settings: 10 μM, ethylene glycol/glycerol mixtures
How it was run: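 Mixed until no layering, then fluorescence intensity recorded. log I plotted against log η and fitted by linear regression (log I = x log η + A). Slope x taken as sensitivity.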

[7] = test system: mouse neuroblastoma (N2A) cells; test: Alamar Blue cytotoxicity, N2A cells; type: cell-based; settings: 40 h treatment
How it was run: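 Cells seeded at 2.0 × 10⁴/well and grown 24 h. Medium switched to DMEM/N-2 for 1 h, then test compound added at a range of concentrations for 40 h. Alamar Blue added and incubated 90 min at 37 °C. Fluorescence read at 590 nm (excitation 560 nm).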

[8] = test system: human neuroblastoma (SH-SY5Y) cells; test: Alamar Blue cytotoxicity, SH-SY5Y cells; type: cell-based; settings: 40 h treatment
How it was run: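 After seeding at 2.0 × 10⁴/well and 24 h growth, medium changed to MEM/F-12 (1:1)/N-2 for 1 h. Cells exposed 40 h to test compound at varying concentrations. Alamar Blue incubation 90 min at 37 °C, then fluorescence measured at 590 nm with 560 nm excitation.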

Sequence of Aβ aggregates in 5xFAD mouse brain sections (P05067 672-711 limits assumed): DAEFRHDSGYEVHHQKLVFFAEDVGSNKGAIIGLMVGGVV
Sequence of Aβ42 oligomers and fibrils (P05067 672-713 limits assumed): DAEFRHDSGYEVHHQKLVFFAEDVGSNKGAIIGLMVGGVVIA
Sequence of Aβ42 peptide (P05067 672-713 limits assumed): as above

| pKa of the phenol O-H (largest pKa value) [1] | maximum emission wavelength in the presence of Aβ aggregates [2] | fluorescence turn-on effect with Aβ aggregates [2] | Compound | labeling pattern of Aβ aggregates on brain sections [3] | stoichiometry of Cu(II)-ligand complexation in solution [5] | fluorescence response during Aβ42 aggregation (Aβ42 peptide) | further results |
| --- | --- | --- | --- | --- | --- | --- | --- |
| 9.35 | about 730 nm | – | CN1CCN(C)CCN(Cc2cc(/C=C/C=C/C3=CC(=C(C#N)C#N)c4ccccc4O3)cc(CN3CCN(C)CCN(C)CC3)c2O)CC1 [DCM-OH-2-DT] | bind to the peripheral region of the Aβ aggregates | only the 1:1 ligand-to-Cu complexes | more significant fluorescence increases at the early stage | brain NIR fluorescence signal, AD mice vs WT mice ([4]; 7-month-old 5xFAD vs WT, 5-, 15-, 30-min post injection): significantly higher fluorescence signal in AD mice; time to maximum brain fluorescence signal after injection ([4]; jugular vein injection, 7-month-old mice): about 15 min; viscosity sensitivity (x value) [6]: lowest viscosity sensitivity |
| – | ~ 650 nm | fluorescence enhancement | CN1CCN(C)CCN(Cc2cc(/C=C/C3=CC(=C(C#N)C#N)c4ccccc4O3)cc(CN3CCN(C)CCN(C)CC3)c2O)CC1 [DCM-OH-1-DT] | – | mixture of 1:1 and 2:1 ligand-to-Cu complexes | – | – |
| – | ~ 650 nm | fluorescence enhancement | CN1CCN(C)CCN(Cc2cc(/C=C/C3=CC(=C(C#N)C#N)c4ccccc4O3)ccc2O)CC1 [DCM-OH-1-MT] | – | mixture of 1:1 and 2:1 ligand-to-Cu complexes | – | – |
| 11.73 | 620 nm | significant fluorescence turn-on effect | N#CC(C#N)=C1C=C(/C=C/C=C/c2ccc(O)cc2)Oc2ccccc21 [DCM-OH-2] | binding to the identical core regions of the Aβ aggregates | – | more significant fluorescence increases at the early stage | cytotoxicity [7]: slightly more toxic than the others; cytotoxicity [8]: slightly more toxic than the others |
| – | 620 nm | – | CN1CCN(C)CCN(Cc2cc(/C=C/C=C/C3=CC(=C(C#N)C#N)c4ccccc4O3)ccc2O)CC1 [DCM-OH-2-MT] | bind to the peripheral region of the Aβ aggregates | – | – | second emission peak (ESIPT emission) in the presence of Aβ aggregates [2]: 730 nm |
| – | – | – | Cc1ccc2c(c1)sc(-c1ccc(N(C)C)cc1)[n+]2C [ThT, Thioflavin T, reference compound] | – | – | minimal fluorescence enhancement from 0–10 h | – |
